Activity calls are given as the source filed them. No cut-off for these calls is given here.
Legend:
[1] = system: Plasma; experiment: Drug level in rat plasma treated with P'1,P'4-di-(2 methylthio-5'-adenosine) P'1,P'4-dithio-P'2,P'3-chloromethylenetetraphosphate, sodium salt at 50 uM after 77 hrs by HPLC analysis; assay type: ADME, cell-free
Summary of the method: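 Frozen pooled heparinised rat or human plasma, thawed and warmed 5 min at 37 °C, spiked to 50 μM final compound (from 10 mM saline stock), held at 37 °C up to 77 h; heat-denatured plasma as chemical control; aliquots quenched with MeCN, ultrafiltered, dried, redissolved in pH 8.5 phosphate/EDTA; isocratic RP-HPLC, 273 nm; metabolites confirmed by reference compounds and LCMS; peak areas internally normalised.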

[2] = system: Platelet; experiment: Anti-aggregatory activity in human platelet rich plasma assessed as inhibition of ADP-induced platelet shape change; assay type: functional, cell-free
[3] = biological target: T1, P2Y purinoceptor 1 (Homo sapiens, UniProt P47900); experiment: Antagonist activity at human platelet P2Y1 receptor assessed as inhibition of ADP-induced increase in cytosolic calcium level by FLUO-4 staining based flow cytometric analysis; assay type: functional
Summary of the method: (§1)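 Stimulus was extracellular Ca2+ uptake on 1 μM test compound (P2X1, scaled to 20 μM β,γ-CH2-ATP as 100%, selective P2Y1 inhibitor control), or 3 μM ADP (P2Y1 antagonism; omitted for agonism).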

[4] = biological target: T1, P2Y purinoceptor 1; experiment: Agonist activity at human platelet P2Y1 receptor assessed as increase in cytosolic calcium level by FLUO-4 staining based flow cytometric analysis; assay type: functional; summary of the method: as §1
[5] = biological target: T2, P2Y purinoceptor 12 (Homo sapiens, UniProt Q9H244); experiment: Antagonist activity at human platelet P2Y12 receptor assessed as inhibition of ADP-mediated decrease in intra-platelet phosphorylated VASP by flow cytometric analysis
[6] = biological target: T3, P2X purinoceptor 1 (Homo sapiens) (UniProt P51575); experiment: Agonist activity at human platelet P2X1 receptor assessed as increase in cytosolic calcium level at 1 uM by […] staining based flow cytometric analysis relative to beta,gamma-CH2-ATP; summary of the method: as §1
T3 sequence (whole entry): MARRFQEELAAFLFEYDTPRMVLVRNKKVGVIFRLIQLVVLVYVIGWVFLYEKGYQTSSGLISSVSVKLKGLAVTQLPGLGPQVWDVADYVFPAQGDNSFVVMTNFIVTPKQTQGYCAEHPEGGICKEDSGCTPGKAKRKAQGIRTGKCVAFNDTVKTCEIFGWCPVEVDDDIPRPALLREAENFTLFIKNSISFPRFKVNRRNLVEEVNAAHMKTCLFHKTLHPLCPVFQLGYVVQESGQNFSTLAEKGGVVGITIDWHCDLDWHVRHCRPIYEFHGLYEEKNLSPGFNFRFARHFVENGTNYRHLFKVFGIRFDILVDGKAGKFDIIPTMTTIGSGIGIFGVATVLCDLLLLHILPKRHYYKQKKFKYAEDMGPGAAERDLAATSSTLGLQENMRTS

[7] = biological target: T2, P2Y purinoceptor 12; experiment: Agonist activity at human platelet P2Y12 receptor assessed as decrease in intra-platelet phosphorylated VASP by flow cytometric analysis
[8] = Anti-aggregatory activity in human platelet rich plasma assessed as inhibition of ADP-induced platelet aggregation by optical aggregometry; assay type: functional, cell-free
[9] = system: Plasma; experiment: Metabolic stability in rat plasma assessed as first order elimination rate constant at 50 uM measured at 1 to 4 hrs; assay type: ADME, cell-free
[10] = system: Plasma; experiment: Metabolic stability in human plasma assessed as first order elimination rate constant at 50 uM measured at 1 to 4 hrs; assay type: ADME, cell-free
[11] = system: Plasma; experiment: Half life in human plasma at 50 uM measured at 1 to 4 hrs; assay type: ADME, cell-free
[12] = system: Plasma; experiment: Half life in rat plasma at 50 uM measured at 1 to 4 hrs; assay type: ADME, cell-free
[13] = Anti-aggregatory activity in human platelet rich plasma assessed as inhibition of 20 uM ADP-induced platelet aggregation preincubated for 15 mins by optical aggregometric analysis; assay type: functional, cell-free
[14] = Anti-aggregatory activity in human platelet rich plasma assessed as inhibition of 20 uM ADP-induced platelet aggregation by optical aggregometric analysis; assay type: functional, cell-free

T1 sequence (P47900 whole entry): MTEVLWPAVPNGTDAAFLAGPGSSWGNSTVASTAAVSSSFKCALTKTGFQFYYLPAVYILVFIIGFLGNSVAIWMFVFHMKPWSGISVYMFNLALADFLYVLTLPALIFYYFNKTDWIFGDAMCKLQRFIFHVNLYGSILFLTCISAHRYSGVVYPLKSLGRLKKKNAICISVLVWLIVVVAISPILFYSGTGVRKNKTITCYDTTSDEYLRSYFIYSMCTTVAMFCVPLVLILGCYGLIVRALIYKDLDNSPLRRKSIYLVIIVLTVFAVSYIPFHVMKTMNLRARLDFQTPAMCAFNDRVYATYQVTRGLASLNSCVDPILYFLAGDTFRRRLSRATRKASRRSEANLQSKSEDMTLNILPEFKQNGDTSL
T2 sequence (Q9H244 whole entry): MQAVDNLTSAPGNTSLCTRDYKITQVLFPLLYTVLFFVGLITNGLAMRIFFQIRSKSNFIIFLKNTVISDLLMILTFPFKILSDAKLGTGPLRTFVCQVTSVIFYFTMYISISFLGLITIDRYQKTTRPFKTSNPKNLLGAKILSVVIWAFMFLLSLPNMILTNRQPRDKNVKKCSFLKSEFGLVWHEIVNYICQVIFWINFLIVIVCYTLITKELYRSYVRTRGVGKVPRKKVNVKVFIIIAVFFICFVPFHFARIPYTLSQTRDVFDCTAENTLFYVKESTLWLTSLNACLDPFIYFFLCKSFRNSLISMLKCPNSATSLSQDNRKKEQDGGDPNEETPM

| IC50 [3] | Activity [4] | IC50 [5] | Activity [6] | Activity [7] | IC50 [13] | IC50 [14] | SMILES | Drug metabolism [1] | inhibition [2] | IC50 [8] | Kel [9] | Kel [10] | t1/2 [11] | t1/2 [12] |
| --- | --- | --- | --- | --- | --- | --- | --- | --- | --- | --- | --- | --- | --- | --- |
| 10.2 µM | – | – | – | – | – | – | Nc1ncnc2c1ncn2[C@@H]1O[C@H](COP(=O)(S)OP(=O)(O)C(Cl)P(=O)(O)OP(=O)(S)OC[C@H]2O[C@@H](n3cnc4c(N)ncnc43)[C@H](O)[C@@H]2O)[C@@H](O)[C@H]1O (mixture of isomers) | – | – | – | – | – | – | – |
| 8.8 µM | inactive | 156000 nM | -0.01% | inactive | – | – | CCCNc1ncnc2c1ncn2[C@@H]1O[C@H](COP(=O)(S)OP(=O)(O)C(Cl)P(=O)(O)OP(=O)(S)OC[C@H]2O[C@@H](n3cnc4c(NCCC)ncnc43)[C@H](O)[C@@H]2O)[C@@H](O)[C@H]1O (mixture of isomers) | – | Active | – | – | – | – | – |
| 7.37 µM | inactive | 9300 nM | 0.07% | inactive | – | – | Nc1nc(Cl)nc2c1ncn2[C@@H]1O[C@H](COP(=O)(S)OP(=O)(O)C(Cl)P(=O)(O)OP(=O)(S)OC[C@H]2O[C@@H](n3cnc4c(N)nc(Cl)nc43)[C@H](O)[C@@H]2O)[C@@H](O)[C@H]1O (mixture of isomers) | – | Active | – | – | – | – | – |
| 2.24 µM | inactive | 340 nM | 1.8% | inactive | 4.52 µM | 6.22 µM | Nc1nc(Br)nc2c1ncn2[C@@H]1O[C@H](COP(=O)(S)OP(=O)(O)C(Cl)P(=O)(O)OP(=O)(S)OC[C@H]2O[C@@H](n3cnc4c(N)nc(Br)nc43)[C@H](O)[C@@H]2O)[C@@H](O)[C@H]1O (mixture of isomers) | – | Active | – | – | – | – | – |
| 1.97 µM | inactive | > 200000 nM | 0.31% | inactive | – | – | CNc1ncnc2c1ncn2[C@@H]1O[C@H](COP(=O)(S)OP(=O)(O)C(Cl)P(=O)(O)OP(=O)(S)OC[C@H]2O[C@@H](n3cnc4c(NC)ncnc43)[C@H](O)[C@@H]2O)[C@@H](O)[C@H]1O (mixture of isomers) | – | Active | – | – | – | – | – |
| 2.65 µM | inactive | 1350 nM | 0.69% | inactive | – | – | Nc1nc(I)nc2c1ncn2[C@@H]1O[C@H](COP(=O)(S)OP(=O)(O)C(Cl)P(=O)(O)OP(=O)(S)OC[C@H]2O[C@@H](n3cnc4c(N)nc(I)nc43)[C@H](O)[C@@H]2O)[C@@H](O)[C@H]1O (mixture of isomers) | – | Active | – | – | – | – | – |
| 0.36 µM | inactive | 730 nM | 92% | inactive | – | – | CNc1nc(SC)nc2c1ncn2[C@@H]1O[C@H](COP(=O)(S)OP(=O)(O)C(Cl)P(=O)(O)OP(=O)(S)OC[C@H]2O[C@@H](n3cnc4c(NC)nc(SC)nc43)[C@H](O)[C@@H]2O)[C@@H](O)[C@H]1O (some centres not stated) | – | Active | – | – | – | – | – |

Second part, the molecule before the results:

| SMILES | IC50 [3] | Activity [4] | IC50 [5] | Activity [6] | Activity [7] | IC50 [13] | IC50 [14] | Drug metabolism [1] | inhibition [2] | IC50 [8] | Kel [9] | Kel [10] | t1/2 [11] | t1/2 [12] |
| --- | --- | --- | --- | --- | --- | --- | --- | --- | --- | --- | --- | --- | --- | --- |
| CSc1nc(N)c2ncn([C@@H]3O[C@H](COP(O)(O)=S)[C@@H](O)[C@H]3O)c2n1 | – | – | – | – | – | – | – | metabolite_detected | – | – | – | – | – | – |
| CSc1nc(N)c2ncn([C@@H]3O[C@H](COP(=O)(S)OP(=O)(O)OP(=O)(O)OP(=O)(S)OC[C@H]4O[C@@H](n5cnc6c(N)nc(SC)nc65)[C@H](O)[C@@H]4O)[C@@H](O)[C@H]3O)c2n1 (mixture of isomers) | 0.16 µM | inactive | 2400 nM | 3% | inactive | – | – | – | Active | – | – | – | – | – |
| CSc1nc(N)c2ncn([C@@H]3O[C@H](COP(=O)(O)OP(=O)(O)C(Cl)P(=O)(O)OP(=O)(O)OC[C@H]4O[C@@H](n5cnc6c(N)nc(SC)nc65)[C@H](O)[C@@H]4O)[C@@H](O)[C@H]3O)c2n1 (some centres not stated) | 29 µM | inactive | 310 nM | – | inactive | – | – | – | Active | – | – | – | – | – |
| CCCCCSc1nc(N)c2ncn([C@@H]3O[C@H](COP(=O)(S)OP(=O)(O)C(Cl)P(=O)(O)OP(=O)(S)OC[C@H]4O[C@@H](n5cnc6c(N)nc(SCCCCC)nc65)[C@H](O)[C@@H]4O)[C@@H](O)[C@H]3O)c2n1 (mixture of isomers) | 4.21 µM | inactive | 3100 nM | 4.7% | inactive | – | – | – | Active | – | – | – | – | – |
| CSc1nc(N)c2ncn([C@@H]3O[C@H](COP(=O)(O)OP(=O)(O)OP(=O)(O)OP(=O)(O)OC[C@H]4O[C@@H](n5cnc6c(N)nc(SC)nc65)[C@H](O)[C@@H]4O)[C@@H](O)[C@H]3O)c2n1 | 4.9 µM | inactive | 1400 nM | 48% | inactive | – | – | – | Active | – | – | – | – | – |
| CSc1nc(N)c2ncn([C@@H]3O[C@H](COP(=O)([S-])OP(=O)([O-])C(Cl)P(=O)([O-])OP(=O)([S-])OC[C@H]4O[C@@H](n5cnc6c(N)nc(SC)nc65)[C@H](O)[C@@H]4O)[C@@H](O)[C@H]3O)c2n1.[Na+].[Na+].[Na+].[Na+] (single isomer, unassigned; diastereomer 1) | – | – | – | – | – | – | – | – | – | 76 nM | 0.0069 h⁻¹ | 0.00976 h⁻¹ | 71 h | 100.5 h |
| CSc1nc(N)c2ncn([C@@H]3O[C@H](COP(=O)(S)OP(=O)(O)C(Cl)(Cl)P(=O)(O)OP(=O)(S)OC[C@H]4O[C@@H](n5cnc6c(N)nc(SC)nc65)[C@H](O)[C@@H]4O)[C@@H](O)[C@H]3O)c2n1 (mixture of isomers) | 1.02 µM | inactive | 1120 nM | 3.3% | inactive | – | – | – | Active | – | – | – | – | – |
| CCCSc1nc(N)c2ncn([C@@H]3O[C@H](COP(=O)(S)OP(=O)(O)C(Cl)P(=O)(O)OP(=O)(S)OC[C@H]4O[C@@H](n5cnc6c(N)nc(SCCC)nc65)[C@H](O)[C@@H]4O)[C@@H](O)[C@H]3O)c2n1 (mixture of isomers) | 6.3 µM | inactive | 1020 nM | 31% | inactive | – | – | – | Active | – | – | – | – | – |
| CSc1nc(N)c2ncn([C@@H]3O[C@H](COP(=O)([S-])OP(=O)([O-])C(Cl)P(=O)([O-])OP(=O)([S-])OC[C@H]4O[C@@H](n5cnc6c(N)nc(SC)nc65)[C@H](O)[C@@H]4O)[C@@H](O)[C@H]3O)c2n1.[Na+].[Na+].[Na+].[Na+] (single isomer, unassigned; diastereomer 2) | – | – | – | – | – | – | – | – | – | 83 nM | 0.137 h⁻¹ | 0.0171 h⁻¹ | 40.6 h | 5.06 h |
| CNc1ncnc2c1ncn2[C@H]1C[C@H](OP(=O)(O)O)[C@@H](COP(=O)(O)O)O1 | 2.25 µM | – | – | – | – | – | – | – | – | – | – | – | – | – |
| Nc1nc(SCCC(F)(F)F)nc2c1ncn2[C@@H]1O[C@H](COP(=O)(S)OP(=O)(O)C(Cl)P(=O)(O)OP(=O)(S)OC[C@H]2O[C@@H](n3cnc4c(N)nc(SCCC(F)(F)F)nc43)[C@H](O)[C@@H]2O)[C@@H](O)[C@H]1O (mixture of isomers) | 5.2 µM | inactive | 210 nM | 4.7% | inactive | – | – | – | Active | – | – | – | – | – |
| CSc1nc(N)c2ncn([C@@H]3O[C@H](COP(=O)([S-])OP(=O)([O-])C(Cl)P(=O)([O-])OP(=O)([S-])OC[C@H]4O[C@@H](n5cnc6c(N)nc(SC)nc65)[C@H](O)[C@@H]4O)[C@@H](O)[C@H]3O)c2n1.[Na+].[Na+].[Na+].[Na+] (single isomer, unassigned; diastereomer 3) | – | – | – | – | – | – | – | – | – | 64 nM | 0.128 h⁻¹ | 0.0217 h⁻¹ | 31.9 h | 5.4 h |
| CSc1nc(N)c2ncn([C@@H]3O[C@H](COP(=O)([S-])OP(=O)([O-])C(Cl)P(=O)([O-])OP(=O)([S-])OC[C@H]4O[C@@H](n5cnc6c(N)nc(SC)nc65)[C@H](O)[C@@H]4O)[C@@H](O)[C@H]3O)c2n1.[Na+].[Na+].[Na+].[Na+] (single isomer, unassigned; diastereomer 4) | – | – | – | – | – | – | – | – | – | 110 nM | 0.508 h⁻¹ | 0.0424 h⁻¹ | 16.4 h | 1.37 h |
